In ChEMBL document CHEMBL3784971, “Synthesis, characterization, antimicrobial and biofilm inhibitory studies of new esterquats” (Bioorg Med Chem Lett, 2016):

Columns and labels:
Staphylococcus aureus [1] = test: Bactericidal activity against Staphylococcus aureus MTCC 96 after 24 hrs by serial dilution method; assay type: functional; conditions: MTCC 96, 24 h
Bacillus subtilis [2] = test: Bactericidal activity against Bacillus subtilis MTCC 121 after 24 hrs by serial dilution method; assay type: functional; conditions: MTCC 121, 24 h
Pichia kudriavzevii [3] = test: Antimicrobial activity against Candida krusei MTCC 3020 assessed as growth inhibition after 24 hrs by agar well diffusion method; assay type: functional; conditions: MTCC 3020, 24 h
Candida albicans [4] = test: Antimicrobial activity against Candida albicans MTCC 183 assessed as growth inhibition after 24 hrs by agar well diffusion method; assay type: functional; conditions: MTCC 183, 24 h
Staphylococcus aureus [5] = test: Antibiofilm activity against Staphylococcus aureus MTCC 96 after 24 hrs by crystal violet staining based assay; assay type: functional, organism-based; conditions: MTCC 96, 24 h
Summary of the method: (§1)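 Biofilm inhibition tested for amine esters and esterquats. IC50 values (µg/mL) are the mean of three determinations, with ciprofloxacin as reference.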

[Candida] aaseri [6] = Fungicidal activity against Candida aaseri MTCC 1962 after 24 hrs by serial dilution method; assay type: functional; conditions: Yamadazyma aaseri, MTCC 1962, 24 h
Pseudomonas aeruginosa = test: Antimicrobial activity against Pseudomonas aeruginosa MTCC 2453 assessed as growth inhibition after 24 hrs by agar well diffusion method; assay type: functional; conditions: MTCC 2453, 24 h
Candida albicans [7] = test: Fungicidal activity against Candida albicans MTCC 227 after 24 hrs by serial dilution method; assay type: functional; conditions: MTCC 227, 24 h
Candida albicans [8] = test: Antimicrobial activity against Candida albicans MTCC 227 assessed as growth inhibition after 24 hrs by agar well diffusion method; assay type: functional; conditions: MTCC 227, 24 h
Candida parapsilosis [9] = test: Fungicidal activity against Candida parapsilosis MTCC 1744 after 24 hrs by serial dilution method; assay type: functional; conditions: Lodderomyces parapsilosis, MTCC 1744, 24 h
[Candida] aaseri [10] = Antimicrobial activity against Candida aaseri MTCC 1962 assessed as growth inhibition after 24 hrs by agar well diffusion method; assay type: functional; conditions: Yamadazyma aaseri, MTCC 1962, 24 h
Candida albicans [11] = test: Fungicidal activity against Candida albicans MTCC 3018 after 24 hrs by serial dilution method; assay type: functional; conditions: MTCC 3018, 24 h
Candida albicans [12] = test: Fungicidal activity against Candida albicans MTCC 1637 after 24 hrs by serial dilution method; assay type: functional; conditions: MTCC 1637, 24 h
Candida albicans [13] = test: Antimicrobial activity against Candida albicans MTCC 1637 assessed as growth inhibition after 24 hrs by agar well diffusion method; assay type: functional; conditions: MTCC 1637, 24 h
Escherichia coli [14] = test: Antimicrobial activity against Escherichia coli MTCC 739 assessed as growth inhibition after 24 hrs by agar well diffusion method; assay type: functional; conditions: MTCC 739, 24 h
Candida albicans [15] = test: Antimicrobial activity against Candida albicans MTCC 854 assessed as growth inhibition after 24 hrs by agar well diffusion method; assay type: functional; conditions: MTCC 854, 24 h
Candida albicans [16] = test: Fungicidal activity against Candida albicans MTCC 854 after 24 hrs by serial dilution method; assay type: functional; conditions: MTCC 854, 24 h
Bacillus subtilis [17] = test: Antibiofilm activity against Bacillus subtilis MTCC 121 after 24 hrs by crystal violet staining based assay; assay type: functional, organism-based; conditions: MTCC 121, 24 h; summary of the method: as §1
Raoultella planticola [18] = test: Bactericidal activity against Klebsiella planticola MTCC 530 after 24 hrs by serial dilution method; assay type: functional; conditions: MTCC 530, 24 h
Micrococcus luteus [19] = test: Antimicrobial activity against Micrococcus luteus MTCC 2470 assessed as growth inhibition after 24 hrs by agar well diffusion method; assay type: functional; conditions: MTCC 2470, 24 h
Candida parapsilosis [20] = test: Antimicrobial activity against Candida parapsilosis MTCC 1744 assessed as growth inhibition after 24 hrs by agar well diffusion method; assay type: functional; conditions: Lodderomyces parapsilosis, MTCC 1744, 24 h
Pichia kudriavzevii [21] = test: Fungicidal activity against Candida krusei MTCC 3020 after 24 hrs by serial dilution method; assay type: functional; conditions: MTCC 3020, 24 h
Candida albicans [22] = test: Antimicrobial activity against Candida albicans MTCC 3958 assessed as growth inhibition after 24 hrs by agar well diffusion method; assay type: functional; conditions: MTCC 3958, 24 h
Candida albicans [23] = test: Fungicidal activity against Candida albicans MTCC 183 after 24 hrs by serial dilution method; assay type: functional; conditions: MTCC 183, 24 h
Pichia sporocuriosa [24] = test: Fungicidal activity against Issatchenkia hanoiensis MTCC 4755 after 24 hrs by serial dilution method; assay type: functional; conditions: MTCC 4755, 24 h
Candida albicans [25] = test: Antimicrobial activity against Candida albicans MTCC 3017 assessed as growth inhibition after 24 hrs by agar well diffusion method; assay type: functional; conditions: MTCC 3017, 24 h
Raoultella planticola [26] = test: Antimicrobial activity against Klebsiella planticola MTCC 530 assessed as growth inhibition after 24 hrs by agar well diffusion method; assay type: functional; conditions: MTCC 530, 24 h
Micrococcus luteus [27] = test: Antibiofilm activity against Micrococcus luteus MTCC 2470 after 24 hrs by crystal violet staining based assay; assay type: functional, organism-based; conditions: MTCC 2470, 24 h; summary of the method: as §1
Nakaseomyces glabratus [28] = test: Fungicidal activity against Candida glabrata MTCC 3019 after 24 hrs by serial dilution method; assay type: functional; conditions: MTCC 3019, 24 h
Candida albicans [29] = test: Antimicrobial activity against Candida albicans MTCC 4748 assessed as growth inhibition after 24 hrs by agar well diffusion method; assay type: functional; conditions: MTCC 4748, 24 h
Candida albicans [30] = test: Antimicrobial activity against Candida albicans MTCC 7315 assessed as growth inhibition after 24 hrs by agar well diffusion method; assay type: functional; conditions: MTCC 7315, 24 h
Candida albicans [31] = test: Fungicidal activity against Candida albicans MTCC 3017 after 24 hrs by serial dilution method; assay type: functional; conditions: MTCC 3017, 24 h
Bacillus subtilis [32] = test: Antimicrobial activity against Bacillus subtilis MTCC 121 assessed as growth inhibition after 24 hrs by agar well diffusion method; assay type: functional; conditions: MTCC 121, 24 h
Candida albicans [33] = test: Antimicrobial activity against Candida albicans MTCC 3018 assessed as growth inhibition after 24 hrs by agar well diffusion method; assay type: functional; conditions: MTCC 3018, 24 h
Escherichia coli [34] = test: Bactericidal activity against Escherichia coli MTCC 739 after 24 hrs by serial dilution method; assay type: functional; conditions: MTCC 739, 24 h
Pichia sporocuriosa [35] = test: Antimicrobial activity against Issatchenkia hanoiensis MTCC 4755 assessed as growth inhibition after 24 hrs by agar well diffusion method; assay type: functional; conditions: MTCC 4755, 24 h
Candida albicans [36] = test: Fungicidal activity against Candida albicans MTCC 4748 after 24 hrs by serial dilution method; assay type: functional; conditions: MTCC 4748, 24 h
Staphylococcus aureus [37] = test: Antibiofilm activity against Staphylococcus aureus MLS16 MTCC 2940 after 24 hrs by crystal violet staining based assay; assay type: functional, organism-based; conditions: MLS16 MTCC 2940, 24 h; summary of the method: as §1
Micrococcus luteus [38] = test: Bactericidal activity against Micrococcus luteus MTCC 2470 after 24 hrs by serial dilution method; assay type: functional; conditions: MTCC 2470, 24 h
Staphylococcus aureus [39] = test: Antimicrobial activity against Staphylococcus aureus MTCC 96 assessed as growth inhibition after 24 hrs by agar well diffusion method; assay type: functional; conditions: MTCC 96, 24 h
Nakaseomyces glabratus [40] = test: Antimicrobial activity against Candida glabrata MTCC 3019 assessed as growth inhibition after 24 hrs by agar well diffusion method; assay type: functional; conditions: MTCC 3019, 24 h
Candida albicans [41] = test: Fungicidal activity against Candida albicans MTCC 7315 after 24 hrs by serial dilution method; assay type: functional; conditions: MTCC 7315, 24 h
Staphylococcus aureus [42] = test: Bactericidal activity against Staphylococcus aureus MLS16 MTCC 2940 after 24 hrs by serial dilution method; assay type: functional; conditions: MLS16 MTCC 2940, 24 h
Staphylococcus aureus [43] = test: Antimicrobial activity against Staphylococcus aureus MLS16 MTCC 2940 assessed as growth inhibition after 24 hrs by agar well diffusion method; assay type: functional; conditions: MLS16 MTCC 2940, 24 h
Candida albicans [44] = test: Fungicidal activity against Candida albicans MTCC 3958 after 24 hrs by serial dilution method; assay type: functional; conditions: MTCC 3958, 24 h

COC(=O)CCCCCCCCCC[N+](C)(C1CCCCC1)C1CCCCC1.[Cl-]
62.5 µg/mL: MFC (Candida parapsilosis [9]) | MFC (Candida albicans [11]) | MFC (Pichia kudriavzevii [21]) | MFC (Candida albicans [23]) | MFC (Nakaseomyces glabratus [28])
31.2 µg/mL: MIC (Pichia kudriavzevii [3]) | MFC ([Candida] aaseri [6]) | MFC (Candida albicans [7]) | MFC (Candida albicans [12]) | MIC (Candida albicans [13]) | MIC (Candida albicans [15]) | MFC (Candida albicans [16]) | MFC (Pichia sporocuriosa [24]) | MFC (Candida albicans [31]) | MFC (Candida albicans [36]) | MIC (Nakaseomyces glabratus [40]) | MFC (Candida albicans [41]) | MFC (Candida albicans [44])
4.4 µg/mL: IC50 (Bacillus subtilis [17])
15.6 µg/mL: MBC (Bacillus subtilis [2]) | MIC (Candida albicans [4]) | MIC (Candida albicans [8]) | MIC ([Candida] aaseri [10]) | MIC (Candida parapsilosis [20]) | MIC (Candida albicans [22]) | MIC (Candida albicans [25]) | MIC (Candida albicans [29]) | MIC (Candida albicans [30]) | MIC (Candida albicans [33]) | MIC (Pichia sporocuriosa [35])
3.6 µg/mL: IC50 (Staphylococcus aureus [37])
2.5 µg/mL: IC50 (Staphylococcus aureus [5]) | IC50 (Micrococcus luteus [27])
7.8 µg/mL: MBC (Staphylococcus aureus [1]) | MIC (Micrococcus luteus [19]) | MIC (Bacillus subtilis [32]) | MBC (Micrococcus luteus [38]) | MBC (Staphylococcus aureus [42])
> 125 µg/mL: MIC (Pseudomonas aeruginosa) | MIC (Escherichia coli [14]) | MBC (Raoultella planticola [18]) | MIC (Raoultella planticola [26]) | MBC (Escherichia coli [34])
3.9 µg/mL: MIC (Staphylococcus aureus [39]) | MIC (Staphylococcus aureus [43])

CCCCCCNCCCCCCCCCCC(=O)OC
15.6 µg/mL: MBC (Bacillus subtilis [2]) | MIC (Pichia kudriavzevii [3]) | MIC ([Candida] aaseri [10]) | MIC (Candida albicans [13]) | MIC (Candida albicans [15]) | MIC (Micrococcus luteus [19]) | MIC (Candida albicans [25])
> 125 µg/mL: MIC (Pseudomonas aeruginosa) | MIC (Escherichia coli [14]) | MBC (Raoultella planticola [18]) | MIC (Raoultella planticola [26]) | MBC (Escherichia coli [34])
3.9 µg/mL: IC50 (Staphylococcus aureus [37]) | MIC (Staphylococcus aureus [39]) | MIC (Staphylococcus aureus [43])
31.2 µg/mL: MIC (Candida albicans [4]) | MFC ([Candida] aaseri [6]) | MFC (Candida albicans [7]) | MIC (Candida albicans [8]) | MFC (Candida albicans [12]) | MFC (Candida albicans [16]) | MIC (Candida parapsilosis [20]) | MFC (Pichia kudriavzevii [21]) | MIC (Candida albicans [22]) | MFC (Pichia sporocuriosa [24]) | MFC (Nakaseomyces glabratus [28]) | MFC (Candida albicans [31]) | MIC (Candida albicans [33]) | MIC (Pichia sporocuriosa [35]) | MBC (Micrococcus luteus [38]) | MIC (Nakaseomyces glabratus [40])
4.2 µg/mL: IC50 (Bacillus subtilis [17])
2.6 µg/mL: IC50 (Staphylococcus aureus [5])
62.5 µg/mL: MFC (Candida parapsilosis [9]) | MFC (Candida albicans [11]) | MFC (Candida albicans [23]) | MIC (Candida albicans [29]) | MIC (Candida albicans [30]) | MFC (Candida albicans [36]) | MFC (Candida albicans [41]) | MFC (Candida albicans [44])
2.2 µg/mL: IC50 (Micrococcus luteus [27])
7.8 µg/mL: MBC (Staphylococcus aureus [1]) | MIC (Bacillus subtilis [32]) | MBC (Staphylococcus aureus [42])
